Experimental findings from publication PMC6387599 (Drug Design, Development and Therapy, 2019) are described below.

For data set [1], the system named is IL-6 production in LPS-induced A549 cells. Kind of data set: Inhibition of IL-6 production. The class given is cell-based. Particulars: Homo sapiens, A549, 24 h, read-out: inhibitory rate on IL-6. Summed up:
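A549 cells preincubated 1 h with test compound (10^-11–10^-6 M), then stimulated with LPS-EB (5 µL of 10 µg/mL solution) for 24 h. IL-6 in supernatants measured by ELISA, read at 450 nm. Inhibitory rate of IL-6 production calculated; IC50 from dose–response curves; n=3, mean ± SD.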

The nature of data set [2]: Equilibrium solubility in distilled water. To be noted: 25°C, 72 hours. The class given is physicochemical. Summed up: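 Supernatant sampled at 0, 12, 24, 36, 48, 60 and 72 h and passed through a 0.45-µm filter. Concentration measured by HPLC at 242 nm, 30°C, 1.0 mL/min. Mobile phase was methanol or acetonitrile with phosphate buffer (pH 8.0 or 7.4; 70:30 or 80:20 v/v), depending on compound.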

For a further data set, the system named is xylene-induced ear edema. Description: Xylene-induced ear edema test. The class given is in vivo. To be noted: mice, intraperitoneal, equivalent to 200 μg/kg Bud, 1 hour before xylene. Summed up:
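Male Kunming mice (20–25 g), n=10 per group, dosed intraperitoneally (0.1 mL/10 g body weight) with test compound at a dose equivalent to 200 µg/kg budesonide; vehicle 2% DMSO. After 1 h, 20 µL xylene applied to right ear, left ear untreated. Killed 1 h later; 6-mm ear discs weighed. Edema = right minus left ear weight. Analysed by one-way ANOVA with Fisher's LSD; mean ± SD.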

Turning to `CCCC1O[C@@H]2C[C@H]3[C@@H]4CCC5=CC(=O)C=C[C@]5(C)[C@H]4[C@@H](O)C[C@]3(C)[C@]2(C(=O)CO)O1` (stereo partly drawn) [Bud, budesonide], in data set [1], the inhibition at 0.001 µM is over 50%. Further, the equilibrium solubility in data set [2] amounted to 0.0022 g/100 g water. In the data set on xylene-induced ear edema, the “inhibition of ear edema” value is given as 17.19%.
